Measurements collected from several papers.
Each line is one published result; the experiments were not run side by side.
Cell line: MCF7
Observed: cell growth or viability

Structure (SMILES) | assay | conditions | IC50
COc1cc2ncnc(Nc3ccc(F)c(Cl)c3)c2cc1NC(=O)N/N=C/c1cccn1CCCN1CCCCC1 | MTT | 72 h | 2.81 µM
Cc1ccc2nc(-c3ccc(Cl)c(Cl)c3)n(Cc3ccccc3)c2c1 | MTT | – | 80.5 µM
CC(C)Cc1ccc(-c2nn(-c3ccc(S(C)(=O)=O)cc3)cc2/C=N/N=c2\[nH]c(-c3ccc([N+](=O)[O-])cc3)cs2)cc1 | MTT | 48 h | 2.85 µM
O=[N+]([O-])c1ccc(-c2csc(Nc3ccc4c(O)ncnc4c3)n2)cc1 | MTT | – | 3.09 µM
O=S(=O)(Cc1ccccc1)NN=Cc1cn(CCN2CCOCC2)c2ccccc12 | MTT | 48 h | 62.5 µM
CN(C)c1ccc(-c2nc3ccccc3[nH]2)cc1 | MTT | 48 h | > 100 µM
O=C(NC(=S)NCCNC(=S)NC(=O)c1ccc2ccccc2c1)c1ccc2ccccc2c1 | – | 48 h | 1.2 µM
c1ccc2c(-c3nc4ccccc4[nH]3)c3ccccc3cc2c1 | MTT | 48 h | 13.2 µM
CCn1c(=N)c(C(=O)NCCOC)cc2c(=O)n3ccccc3nc21 | MTT | 72 h | > 100 µM
Oc1c(I)cc(I)c2cccnc12 | MTT | 48 h | 75.1 µM
CSc1nc(/N=C/c2cc(C)ccc2O)n(-c2ccc(C(=O)O)cc2)n1 | MTT | – | 23.9 µM
O=C1Nc2c(C(F)(F)F)cccc2C1(c1ccc(OC(F)(F)F)cc1)c1c(F)cc(O)cc1F (stereo not shown) | resazurin | 24 h | 0.549 µM
COc1cc(OC)c(/C=C/S(=O)(=O)Nc2ccc(OC)c(N)c2)c(OC)c1 | trypan blue | 96 h | 0.004 µM
CC1(C)[C@@H](O)CC[C@]2(C)[C@H]3C(=O)C=C4[C@@H]5C[C@@](C)(C(=O)O)CC[C@]5(C)CC[C@@]4(C)[C@]3(C)CC[C@@H]12 | MTT | 48 h | > 100 µM
CSc1nc(NC(=S)NCCc2ccccc2)n(-c2ccc(C(=O)O)cc2)n1 | MTT | – | 15.6 µM
O=C(N/N=C/CN1CCOCC1)Nc1cc2c(Nc3ccc(F)c(Cl)c3)ncnc2cc1O[C@H]1CCOC1 | MTT | 72 h | 1.08 µM
O=c1c(O)c(-c2ccc(O)cc2)oc2cc(O)cc(O)c12 | WST-1 | 48 h | 27.2 µM
FC(F)(F)c1cccc(Nc2ncnc3ccc(-c4ccc(Cl)cc4)cc23)c1 | MTT | 24 h | 12.3 µM
Cc1ccc2nc(-c3ccc4c(c3)OCO4)[nH]c2c1 | MTT | 48 h | > 100 µM
COC(=O)/C=C1\S/C(=N\C(=O)c2ccc3ccccc3c2)N(C2CCCCC2)C1=O | – | 48 h | 14.3 µM
C1CCCC1.C1CCCC1.[Cl][W][Cl] | MTT | – | 630 µM
Oc1ccccc1-c1nc2ccccc2[nH]1 | MTT | 48 h | > 100 µM
FC(F)(F)c1cccc(Nc2ncnc3ccc(Nc4ccccc4)cc23)c1 | MTT | 24 h | 11.4 µM
COc1ccc(-c2nc3ccc(C)cc3[nH]2)cc1OC | MTT | 48 h | > 100 µM
COc1cc2ncnc(Nc3ccc(F)c(Cl)c3)c2cc1NC(=O)N/N=C/c1cccn1CCN1CCCC1 | MTT | 72 h | 2.45 µM
